Measured values reported in ChEMBL document CHEMBL5365541, “Designing peptide amphiphiles as novel antibacterials and antibiotic adjuvants against gram-negative bacteria” (Bioorg Med Chem, 2023).
In brackets after ≈: the same amount, converted by molar mass. Activity calls are given as the source filed them. The calls are words filed in the database; no cut-off is given here.

Tests used:
Escherichia coli [1] = test: Induction of morphological changes in Escherichia coli K12 assessed as membrane deformations with protruding bumps at 8 ug/ml incubated for 2 hrs by scanning electron microscopy; format: functional, organism-based; conditions: dose 8.0 µg/ml
Acinetobacter baumannii [2] = test: Antibacterial activity against Acinetobacter baumannii incubated for 20 to 24 hrs by broth microdilution method; format: functional; conditions: time 20-24 hrs
Outline: (§1)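 Broth microdilution: colonies suspended directly to 1.5×10^8 CFU/mL (0.5 McFarland), then diluted in Mueller–Hinton broth to ~10^5 CFU/mL final. PA stock 1 mg/mL in water, pH 7, serially diluted in MHB. Plates incubated 20–24 h at 37 °C. MIC = lowest concentration inhibiting growth, read as OD600 with optional 1% TTC staining. Triplicate.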

Cell membrane [3] = test: Induction of inner membrane permeability in Escherichia coli K12 at 8 to 16 ug/mL by propidium iodide staining based spectrofluorometry; format: subcellular; conditions: dose 8-16 µg/ml
Outline: (§2)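 E. coli K12 grown in MHB to mid-log, washed twice in PBS, and diluted to 10^6 CFU/mL in 5 mM HEPES + glucose. Cells preincubated with […] at least 15 min at 37 °C. Then treated with agent at 1/8, 1× or 2× MIC, or with PA–vancomycin 1:1. Fluorescence read at ex 535 / em 615 nm. Polymyxin B as positive control; untreated cells as negative control.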

Staphylococcus aureus [4] = test: Antibacterial activity against methicillin-resistant Staphylococcus aureus 13C incubated for 20 to 24 hrs by broth microdilution method; format: functional; conditions: time 20-24 hrs
Outline: (§3)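 Broth microdilution in MHB: direct colony suspension at 0.5 McFarland diluted to ~10^5 CFU/mL final; peptide stock 1 mg/mL in water at pH 7, serially diluted. Incubated 20-24 h at 37 °C; MIC taken as the lowest concentration inhibiting growth (OD 600 nm, 1% TTC stain); triplicate; vancomycin and gentamicin as positive controls.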

Cell membrane [5] = test: Induction of inner membrane permeability in Escherichia coli K12 at 4 ug/mL by propidium iodide staining based spectrofluorometry; format: subcellular; conditions: dose 4.0 µg/ml; outline: as §2
Escherichia coli [6] = test: Synergistic antibacterial activity against Escherichia coli K12 assessed as fractional inhibitory concentration index incubated for 20 to 24 hrs in presence of rifampicin by checkerboard broth microdilution assay; format: functional; conditions: time 20-24 hrs
Outline: (§4)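 Checkerboard broth microdilution. E. coli K12 or A. baumannii clinical isolate grown to mid-log (OD ~0.8) and diluted to ~10^5 CFU/mL in MHB. Two-fold dilutions of rifampicin or vancomycin run across the plate against two-fold PA dilutions down it. Incubated 20–24 h at 37 °C, OD read at 470 nm. FICi calculated from the combination MICs.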

Escherichia coli [7] = test: Induction of morphological changes in Escherichia coli K12 assessed as cytoplasmic leakage at 8 ug/ml incubated for 2 hrs by scanning electron microscopy; format: functional, organism-based; conditions: dose 8.0 µg/ml
Escherichia coli [8] = test: Induction of morphological changes in Escherichia coli K12 assessed as membrane deformations with protruding holes at 8 ug/ml incubated for 2 hrs by scanning electron microscopy; format: functional, organism-based; conditions: dose 8.0 µg/ml
Cell membrane [9] = test: Induction of inner membrane permeability in methicillin-resistant Staphylococcus aureus JE2 assessed as shift in bacterial zeta potential at 40 ug/ml measured after 1 hr; format: subcellular; conditions: dose 40.0 µg/ml
Outline: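 Mid-log MRSA JE2 from MHB (OD ~0.8) washed and resuspended in PBS at 5×10^7 CFU/mL, exposed to peptide at 10 × MIC for 1 h, then zeta potential measured at 25 °C; untreated cells as negative control, daptomycin and polymyxin B as reference drugs.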

[10] = Retention time of the compound by RP-HPLC analysis; format: physicochemical
Outline: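 Reverse-phase HPLC, linear gradient 0–100% acetonitrile in water with 0.1% TFA over 20 min; retention time recorded.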

Escherichia coli [11] = test: Ratio of MIC for Escherichia coli K12 at pH 5.5 to MIC for Escherichia coli K12 at pH 7.0
Staphylococcus aureus [12] = test: Induction of morphological changes in methicillin-resistant Staphylococcus aureus JE2 assessed as membrane deformations with protruding holes at 8 ug/ml incubated for 2 hrs by scanning electron microscopy; format: functional, organism-based; conditions: dose 8.0 µg/ml
Escherichia coli [13] = test: Antibacterial activity against Escherichia coli K12 incubated for 20 to 24 hrs by broth microdilution method; format: functional; conditions: time 20-24 hrs; outline: as §1
Staphylococcus aureus [14] = test: Induction of morphological changes in Methicillin-resistant Staphylococcus aureus JE2 assessed as cytoplasmic leakage at 8 ug/ml incubated for 2 hrs by scanning electron microscopy; format: functional, organism-based; conditions: dose 8.0 µg/ml
Acinetobacter baumannii [15] = test: Synergistic antibacterial activity against Acinetobacter baumannii assessed as fractional inhibitory concentration index incubated for 20 to 24 hrs in presence of rifampicin by checkerboard broth microdilution assay; format: functional; conditions: time 20-24 hrs; outline: as §4
[16] = Self assembly property of the compound assessed as width of micelles at 1 mg/ml incubated overnight by transmission electron microscopy; format: physicochemical
Outline: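 Samples were dissolved at 2 mM in water, pH 7, and left at room temperature overnight. Applied to copper grids for 5 min, blotted, and negatively stained with NanoVan for 30 s. Imaged by TEM at 120 kV.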

HEK293 = test: Cytotoxicity against HEK293 cells assessed as reduction in cell viability at 64 to 256 ug/ml incubated for 24 hrs by XTT assay; format: toxicity, cell-based; conditions: human, hek293, 24 h, dose 64-256 µg/ml
Outline: (§5)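 HEK-293 cells, passages 3–8, seeded at 5×10^4 per well and preincubated 24 h at 37 °C, 5% CO2. Medium replaced with serially diluted PA, final 8–256 µg/mL, for 24 h, in triplicate. XTT reagent (0.5 mg/mL) added for 4 h at 37 °C, then absorbance read at 600 nm.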

Staphylococcus aureus [17] = test: Antibacterial activity against methicillin resistant Staphylococcus aureus JE2 measured over 21 days by broth microdilution method; format: functional, organism-based; conditions: time 21.0 day
Cell membrane [18] = test: Induction of inner membrane permeability in Escherichia coli K12 assessed as shift in bacterial zeta potential at 40 ug/ml measured after 1 hr; format: subcellular; conditions: dose 40.0 µg/ml
Staphylococcus aureus [19] = test: Inhibition of biofilm formation in methicillin-resistant Staphylococcus aureus JE2 at MIC; format: functional, organism-based
Staphylococcus aureus [20] = test: Ratio of MIC for methicillin-resistant Staphylococcus aureus JE2 at pH 5.5 to MIC for methicillin-resistant Staphylococcus aureus JE2 at pH 7.0
Staphylococcus aureus [21] = test: Disruption of preformed biofilm in methicillin-resistant Staphylococcus aureus JE2 at MIC to 4 times MIC; format: functional, organism-based
[22] = Toxicity in Galleria mellonella assessed as survival at 125 to 150 mg/kg measured after 4 days relative to control; format: organism-based; conditions: in vivo, dose 125-150 mg/kg, time 4 day
Outline: (§6)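 Acute toxicity in G. mellonella larvae following OECD guidelines: cohorts of five larvae injected starting at 25 mg/kg, retested […] on new larvae if lethality was under 40%, continuing until a toxic dose was found; incubated at 37 °C with mortality recorded daily over 4 days.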

Staphylococcus aureus [23] = test: Antibacterial activity against Methicillin-resistant Staphylococcus aureus JE2 infected in Galleria mellonella assessed as survival at 75 mg/kg measured after 4 days relative to control; format: functional; conditions: JE2, 96 h, time 4 day
Outline: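 G. mellonella larvae injected with 10 µL MRSA JE2 at a pre-set infective dose (60-80% lethality within 48 h, not 100% within 24 h) into last left proleg; after 2 h, 10 µL peptide or antibiotic injected into last right proleg; larvae held at 37 °C, mortality recorded daily for 4 days; untreated infected and PBS-only larvae as controls.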

[24] = Self assembly property of the compound assessed as zeta potential at 250 ug/mL at pH 7 measured after 2 hrs; format: physicochemical; conditions: pH 7, 2 h, dose 250 µg/ml
Outline: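 Peptide self-assembled at 1 mg/mL, pH 7, annealed 2 h at 80 °C, and aged overnight. Diluted to 250 µg/mL in water; zeta potential measured at 25 °C.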

Staphylococcus aureus [25] = test: Induction of morphological changes in methicillin-resistant Staphylococcus aureus JE2 assessed as membrane deformations with protruding bumps at 8 ug/ml incubated for 2 hrs by scanning electron microscopy; format: functional, organism-based; conditions: dose 8.0 µg/ml
Staphylococcus aureus [26] = test: Antibacterial activity against methicillin-resistant Staphylococcus aureus LAC incubated for 20 to 24 hrs by broth microdilution method; format: functional; conditions: time 20-24 hrs; outline: as §3
Acinetobacter baumannii [27] = test: Synergistic antibacterial activity against Acinetobacter baumannii assessed as potentiation of rifampicin-induced antibacterial activity by measuring fold increase in rifampicin MIC incubated for 20 to 24 hrs by checkerboard broth microdilution assay relative to rifampicin alone; format: functional; conditions: time 20-24 hrs; outline: as §4
[28] = Cytotoxicity against HEK293 cells assessed as cell viability up to 64 ug/ml incubated for 24 hrs by XTT assay relative to control; format: toxicity, cell-based; conditions: human, up to 64 µg/mL, read-out: Activity; outline: as §5
[29] = Toxicity in Galleria mellonella assessed as survival at 75 mg/kg measured after 4 days relative to control; format: organism-based; conditions: in vivo, time 4 day; outline: as §6
Staphylococcus aureus [30] = test: Antibacterial activity against methicillin-resistant Staphylococcus aureus JE2 incubated for 20 to 24 hrs by broth microdilution method; format: functional; conditions: time 20-24 hrs; outline: as §3

CCCCCCCCCCCCCCCCN[C@@H](CCCCN)C(=O)N[C@@H](CCCNC(=N)N)C(=O)N[C@@H](CCCCN)C(=O)N[C@@H](CCCNC(=N)N)C(=O)O
Activity (Escherichia coli [1]): Active | MIC (Acinetobacter baumannii [2]): 8 µg/mL (≈ 9.86 µM) | Activity (Cell membrane [3]): Active | MIC (Staphylococcus aureus [4]): 8 µg/mL (≈ 9.86 µM) | Activity (Cell membrane [5]): inactive | fractional inhibitory concentration index (FICI) (Escherichia coli [6]): 0.62 | Activity (Escherichia coli [7]): Active | Activity (Escherichia coli [8]): Active | Activity (Cell membrane [9]): Active | Retention_time [10]: 13.8 min | Ratio (Escherichia coli [11]): > 1 | Activity (Staphylococcus aureus [12]): Active | MIC (Escherichia coli [13]): 4 µg/mL (≈ 4.93 µM) | Activity (Staphylococcus aureus [14]): Active | fractional inhibitory concentration index (FICI) (Acinetobacter baumannii [15]): 0.75 | Activity [16]: 7 nm | Activity (HEK293): Non-Toxic | Activity (Staphylococcus aureus [17]): Active | Activity (Cell membrane [18]): Active | inhibition (Staphylococcus aureus [19]): Active | Ratio (Staphylococcus aureus [20]): > 1 | Activity (Staphylococcus aureus [21]): inactive | survival at 96 h [22]: 80% | survival at 75 mg/kg (Staphylococcus aureus [23]): 60% | Activity [24]: 15 mV | Activity (Staphylococcus aureus [25]): Active | MIC (Staphylococcus aureus [26]): 8 µg/mL (≈ 9.86 µM) | fold change (FC) (Acinetobacter baumannii [27]): 2 | viability at 24 h [28]: 100% | survival at 96 h [29]: 100% | MIC (Staphylococcus aureus [30]): 4 µg/mL (≈ 4.93 µM)
